Converted amounts (≈) assume the structure as drawn. The source made the active and inactive calls. Unless noted, the calls are words filed in the database; no cut-off is given here.

The test system of one data set is Pseudomonas aeruginosa. Put plainly: Antibacterial activity against Pseudomonas aeruginosa PA14 incubated for 24 hrs by serial broth microdilution method. Format: functional, organism-based. Summed up:
(§1)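 Log-phase cultures from four colonies grown overnight at 37 °C, inoculated at ~5×10^5 cells/mL in cation-adjusted Mueller–Hinton broth with serially diluted compound. Grown 24 h at 37 °C, then OD600 read. MIC50/MIC90 are the concentrations giving 50%/90% growth inhibition relative to drug-free controls. Two independent experiments in duplicate.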

A further data set has as its system Acinetobacter baumannii. Put plainly: Antibacterial activity against Acinetobacter baumannii ATCC 17961 incubated for 24 hrs by serial broth microdilution method. Format: functional. The conditions noted are these: ATCC 17961, 24 h. The gist of the method:
as §1

The test system of data set [1] is Escherichia coli. Kind of data set: Antibacterial activity against Escherichia coli BW25113 incubated for 24 hrs by serial broth microdilution method. The format is functional, organism-based. Summed up: as §1
Data set [2] relates to Enterococcus faecalis. Kind of data set: Antibacterial activity against Enterococcus faecalis ATCC 51299 incubated for 24 hrs by serial broth microdilution method. The format is functional, organism-based. Summed up: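 Broth microdilution in brain heart infusion broth, ~5×10^5 cells/mL log-phase inoculum, serial compound dilutions, 24 h at 37 °C, OD600 read-out. MIC50/MIC90 are the concentrations giving 50%/90% growth inhibition relative to drug-free controls. Two independent experiments in duplicate.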

For data set [3], the system named is Mycolicibacterium smegmatis. Kind of data set: Antibacterial activity against Mycolicibacterium smegmatis MC2 155 incubated for 24 hrs by serial broth microdilution method. The format is functional. The conditions noted are these: MC2 155, 24 h. Summed up: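 Growth read by OD600. MRSA in cation-adjusted Mueller–Hinton broth, M. smegmatis in complete 7H9. MIC50 and MIC90 are 50% and 90% growth inhibition versus drug-free controls. Two independent experiments, each in duplicate.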

The subject of data set [4] is Escherichia coli. Kind of data set: Bactericidal activity against Escherichia coli BW25113 assessed as reduction in CFU at 1 to 4 times MIC90 incubated for 24 hrs. Format: functional, organism-based.
The test system of data set [5] is Enterococcus faecalis. Put plainly: Bactericidal activity against Enterococcus faecalis ATCC 51299 assessed as reduction in CFU at 1 to 4 times MIC90 incubated for 24 hrs. Format: functional, organism-based.
For data set [6], the system named is Mycobacterium tuberculosis. Put plainly: Bactericidal activity against Mycobacterium tuberculosis H37Rv assessed as reduction in CFU at 1 to 4 times MIC90 incubated for 7 days. The conditions noted are these: 168 h, read-out: MBC99.9. Format: functional. The gist of the method:
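Then plated on complete 7H10 agar for CFU. Inoculum plated at time zero. MBC99.9 is a 1000-fold CFU reduction versus the time-zero inoculum.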

A further data set relates to Erythrocyte. Put plainly: Hemolytic activity in human RBC at 100 uM measured after 1 hr. Format: ADME, cell-based. The gist of the method: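 Fresh human RBCs were PBS-washed and resuspended to OD600 24, then mixed 1:1 by volume with compound serially diluted in PBS. Incubated 1 h at 37 °C without shaking and centrifuged at 1000g for 15 min. Triton X-100 served as positive control. Run in triplicate.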

The target in data set [7] is T1, tRNA (guanine-N(1)-)-methyltransferase (Pseudomonas aeruginosa (strain ATCC 15692 / DSM 22644 / CIP 104116 / JCM14847 / LMG 12228 / 1C / PRS 101 / PAO1), UniProt Q9HXQ1).
T1 sequence (Q9HXQ1 whole entry): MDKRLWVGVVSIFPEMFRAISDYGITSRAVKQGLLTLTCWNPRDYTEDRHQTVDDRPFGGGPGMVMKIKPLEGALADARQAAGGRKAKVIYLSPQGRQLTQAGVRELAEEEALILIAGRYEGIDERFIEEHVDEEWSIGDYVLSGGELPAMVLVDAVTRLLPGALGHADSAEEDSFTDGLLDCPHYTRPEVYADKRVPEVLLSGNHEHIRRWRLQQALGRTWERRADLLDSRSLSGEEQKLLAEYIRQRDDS
Put plainly: Inhibition of Pseudomonas aeruginosa tRNA (guanine(37)-N1)-methyltransferase (Leu5 to Asp25 residues) expressed in Escherichia coli BL21 Rosetta (DE3) assessed as reduction in S-adenosyl-L-homocysteine production preincubated for 15 mins followed by 4.5 uM of tRNALeu(CAG) substrate and SAM addition and measured after 45 mins by MTase-Glo assay. Summed up:
(§2)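 tRNA competition: same MTase-Glo assay with 8 nM PaTrmD and 2 μM SAM, 15 min preincubation and 45 min reaction at 37 °C. tRNALeu(CAG) at 1.5, 4.5 or 15 μM. IC50 from dose–response curves, duplicate data points.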

Data set [8] has as its target T1, tRNA (guanine-N(1)-)-methyltransferase. Kind of data set: Inhibition of Pseudomonas aeruginosa tRNA (guanine(37)-N1)-methyltransferase (Leu5 to Asp25 residues) expressed in Escherichia coli BL21 Rosetta (DE3) assessed as reduction in S-adenosyl-L-homocysteine production preincubated for 15 mins followed by 15 uM of tRNALeu(CAG) substrate and SAM addition and measured after 45 mins by MTase-Glo assay. The gist of the method:
as §2

Data set [9] has as its target T2, tRNA (guanine-N(1)-)-methyltransferase (Mycobacterium tuberculosis (strain ATCC 25618 / H37Rv)) (UniProt P9WFY7).
T2 sequence (whole entry): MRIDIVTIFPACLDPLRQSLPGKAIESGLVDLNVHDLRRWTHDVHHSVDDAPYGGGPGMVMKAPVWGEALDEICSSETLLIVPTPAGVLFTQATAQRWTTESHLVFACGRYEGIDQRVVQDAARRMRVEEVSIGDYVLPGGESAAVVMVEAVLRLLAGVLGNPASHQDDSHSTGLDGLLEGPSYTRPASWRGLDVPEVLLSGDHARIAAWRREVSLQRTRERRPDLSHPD
Put plainly: Binding affinity to full length Mycobacterium tuberculosis tRNA (guanine(37)-N1)-methyltransferase expressed in Escherichia coli BL21 (DE3) assessed as dissociation rate constant by surface plasmon resonance assay. Summed up:
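SPR at 25 °C. His-tagged TrmD (50 μg/mL) captured on an anti-His antibody surface (about 2200 RU), with a blank reference cell. Buffer: 50 mM Tris-HCl pH 8, 150 mM NaCl, 1 mM MgCl2, 1 mM DTT, 0.05% Tween-20. Analyte in 2-fold dilutions, injected lowest to highest at 30 μL/min, 30 s contact, 240 s dissociation. KD from steady-state affinity fit.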

Data set [10] addresses T3, tRNA (guanine-N(1)-)-methyltransferase (Pseudomonas aeruginosa (strain ATCC 15692 / DSM 22644 / CIP 104116 / JCM14847 / LMG 12228 / 1C / PRS 101 / PAO1)) (UniProt Q9HXQ1).
T3 sequence (whole entry): T1 sequence (Q9HXQ1 whole entry)
Kind of data set: Binding affinity to Pseudomonas aeruginosa tRNA (guanine(37)-N1)-methyltransferase (Leu5 to Asp25 residues) expressed in Escherichia coli BL21 (DE3) Rosetta T1R cells assessed as thermal stabilization of protein by measuring change in melting temperature at 0.1 mM by SYPRO orange based thermal shift assay. The gist of the method:
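Thermal shift: 4 μM TrmD with 5× SYPRO Orange and ligand in 50 mM Tris-HCl pH 8, 150 mM NaCl, 1 mM MgCl2, 1 mM DTT, 0.05% Tween-20. Buffer-only control. Heated from 25 to 95 °C in a real-time PCR instrument, and Tm taken as the unfolding midpoint. Ligand levels: SAH 2 mM, inhibitors 0.1 mM.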

For `CCCCCCCCCCNCc1ccc(CNC(=O)c2csc3nc[nH]c(=O)c23)cc1`, the MIC50 entry in the data set with Pseudomonas aeruginosa, in the data set on Escherichia coli [1] and with Enterococcus faecalis [2] was “inactive” throughout. For the same compound, the MIC90 entry in the data set with Pseudomonas aeruginosa, in the data set on Escherichia coli [1] and in the data set with Enterococcus faecalis [2] was “inactive” in each case. Moreover, the MIC50 against Acinetobacter baumannii was over 100 µM; in data set [3], 13 µM (≈ 5.91 µg/mL). Also, the results for the MIC90 (with Acinetobacter baumannii; in data set [3]) were over 100 µM and 18 µM (≈ 8.18 µg/mL), respectively. Moreover, the MBC99.9 entry in the data set on Escherichia coli [4] and in the data set on Enterococcus faecalis [5] was “inactive” in each case. Also, the MBC in [6] was found to be 75 µM (≈ 34.1 µg/mL). Also, the Activity result with Erythrocyte is on record as “Non-Toxic”.

`CCCCCCCCNCc1ccc(CNC(=O)c2csc3nc[nH]c(=O)c23)cc1`: the IC50 in data set [7] was found to be 60 nM; in data set [8] it was 260 nM. The Kdiss in data set [9] was 0.12 s⁻¹. In data set [10], the shift in melting temperature (ΔTm) is 12 °C. Further, the MIC50 result in the data set with Pseudomonas aeruginosa, with Escherichia coli [1] and with Enterococcus faecalis [2] was “inactive” each time. Also, the MIC90 result with Pseudomonas aeruginosa, with Escherichia coli [1] and in the data set with Enterococcus faecalis [2] was “inactive” each time. The MIC50 with Acinetobacter baumannii is 62 µM (≈ 26.4 µg/mL); in [3], 58 µM (≈ 24.7 µg/mL). In the data set on Acinetobacter baumannii, the MIC90 was 95 µM (≈ 40.5 µg/mL). Further, the MBC99.9 result in the data set on Escherichia coli [4] and in the data set with Enterococcus faecalis [5] was “inactive” throughout. For the same compound, the MBC in [6] is over 100 µM. The Activity result in the data set on Erythrocyte is “Non-Toxic”.

Consider `NC1CCN(Cc2ccc(CNC(=O)c3csc4nc[nH]c(=O)c34)cc2)CC1`, for which the IC50 in data set [7] is 330 nM; in data set [8] it was 840 nM. For the same compound, the Kdiss in [9] was found to be 0.209 s⁻¹. Moreover, the ΔTm in data set [10] fell in the range of 4 to 29 °C.

For the origin of these results see ChEMBL document CHEMBL4373727, “Thienopyrimidinone Derivatives That Inhibit Bacterial tRNA (Guanine37-N1)-Methyltransferase (TrmD) by Restructuring the Active Site with a Tyrosine-Flipping Mechanism” (J Med Chem, 2019).
